# Measurements collected from several papers.
# Protocols differ between the studies behind these lines.
# FLT3: Receptor-type tyrosine-protein kinase FLT3 (FLT3, Homo sapiens, UniProt P36888)
# FLT3 N841I: Receptor-type tyrosine-protein kinase FLT3 (FLT3, Homo sapiens, UniProt P36888, N841I)
# FLT3 D835Y: Receptor-type tyrosine-protein kinase FLT3 (FLT3, Homo sapiens, UniProt P36888, D835Y)
# FLT3 K663Q: Receptor-type tyrosine-protein kinase FLT3 (FLT3, Homo sapiens, UniProt P36888, K663Q)
Structure (SMILES),target,test,conditions,quantity,value
N#Cc1ccc(NC(=O)Nc2ccccc2)cc1,FLT3,"cell-free assay, competition with immobilised ligand",25 µM,remaining binding,100%
C[C@H]1CC[C@H](n2c3cnccc3c3cnc(Nc4ccc5c(n4)CCN(C(=O)CO)C5)nc32)CC1,FLT3 N841I,cell-free assay,1 µM,remaining signal,0%
CNS(=O)(=O)c1ccc(Nc2ncc(C(F)(F)F)c(N3CCC[C@](C)(O)C3)n2)c(C)c1,FLT3 N841I,"binding, competition with immobilised ligand",1 µM,remaining binding,70%
COc1ccc2oc(-c3ccc4nc(N)oc4c3)c/c(=N\c3ccccc3NC(=O)CCN)c2c1,FLT3,binding,1 µM,remaining binding,108%
C[C@]1(O)CCCN(c2nc(Nc3ccc(S(=O)(=O)N[C@H]4CC[C@H](CN5CCN(c6ccc(C7CCC(=O)NC7=O)cc6F)CC5)CC4)cc3F)ncc2C(F)(F)F)C1 (stereo partly drawn),FLT3 N841I,"binding, competition with immobilised ligand",1 µM,remaining binding,72%
C=CC(=O)N1CCC([C@@H]2CCNc3c(C(N)=O)c(-c4ccc(Oc5ccccc5)cc4)nn32)CC1,"Receptor-type tyrosine-protein kinase FLT3 (FLT3, Homo sapiens, UniProt P36888, ITD)","enzyme activity, inhibitor",1 µM,inhibition,5%
Cc1ccc(NC(=O)c2ccnc(C(F)(F)F)c2)cc1-c1cc(OCCO)nc(N2CCOCC2)c1,"Receptor-type tyrosine-protein kinase FLT3 (FLT3, Homo sapiens, UniProt P36888, R834Q)",binding,1 µM,remaining binding,100%
Cc1n[nH]c2ccc3nc(-c4ccc(C(=O)NCCN(C)C)cc4F)c4c(c3c12)CCCC4,FLT3 D835Y,"enzyme activity, inhibitor, radiometric",0.5 µM,remaining activity,2%
C1=C/COCc2cc(ccc2OCCN2CCCC2)Nc2nccc(n2)-c2cccc(c2)COC/1,FLT3 K663Q,binding,0.1 µM,remaining binding,11%
CC#CC(=O)N1CCC[C@H]1c1nc(-c2ccc(C(=O)Nc3ccccn3)cc2)c2c(N)nccn12,"Receptor-type tyrosine-protein kinase FLT3 (FLT3, Homo sapiens, UniProt P36888, D835V)","enzyme activity, inhibitor",1 µM,inhibition,1%
C#Cc1cc(-c2cc(Nc3nc(N[C@@H](C)c4ccc(F)cn4)ncc3Cl)n[nH]2)ccc1C=O,FLT3,"enzyme activity, inhibitor",0.2 µM,inhibition,98.8%
COc1ccc2[nH]c3c4[nH]c5ccc(OC)cc5c4c4c(c3c2c1)C(=O)NC4=O,FLT3 D835Y,binding,1 µM,remaining binding,16%
O=C1C=C(Nc2ccc(OCc3cn(Cc4ccc(Cl)c(Cl)c4)nn3)cc2)C(=O)c2ccccc21,FLT3,"enzyme activity, inhibitor, radiometric",10 µM,inhibition,-21%
CN1CCN(C(=O)c2ccc(NC(=O)Nc3ccc(N(C)c4ccnc(Nc5ccc(CS(C)(=O)=O)cc5)n4)cc3)cc2)CC1,FLT3 D835Y,binding,1 µM,remaining binding,5.3%
CCCCC(=O)Nc1ccc(-c2ccc3ncn(CCC)c(=O)c3c2)cn1,FLT3 K663Q,"binding, competition with immobilised ligand",0.5 µM,remaining binding,96%
